Reference: ChEMBL document CHEMBL1142689, “Identification of 2-(4-benzyloxyphenyl)-N- [1-(2-pyrrolidin-1-yl-ethyl)-1H-indazol-6-yl]acetamide, an orally efficacious melanin-concentrating hormone receptor 1 antagonist for the treatment of obesity” (J Med Chem, 2005)

Experiments:
Mus musculus [1] = experiment: Body weight of mice on day 14 following peroral administration at 10 mg/kg, twice a day; n = 12; assay type: functional; details: route oral
Outline: (§1)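 Chronic study in DIO mice fed a high-fat diet ad libitum. Dosing was by oral gavage, bid for 14 days, in 4 mL/kg of 1% Tween-80 in water, with vehicle controls. Body weight and food intake were recorded on days 1, 4, 7, 11 and 14. Body-weight change is in grams relative to day 0, and % change is relative to vehicle. Mean ± SEM, n = 12.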

Mus musculus [2] = experiment: Body weight of mice on day 14 following peroral administration at 30 mg/kg, twice a day; n = 12; assay type: functional; details: route oral; outline: as §1
[3] = Concentration in brain of mice,17 hours after administration of final dose at 30 mg/kg, twice a day; assay type: ADME, organism-based; set-up: dose 30 mg/kg; details: mouse, read-out: Cmax
Outline: (§2)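 DIO mice received the test compound orally, bid, in 1% Tween-80 in water for 14 days. Plasma and brain drug concentrations were measured 1 h (taken as Cmax) or 17 h after the final dose on day 14. Mean ± SEM, n = 3.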

[4] = target: T1, Melanin-concentrating hormone receptor 1 (Homo sapiens, UniProt Q99705); experiment: Inhibition of melanin concentrating hormone receptor 1 from human neuronal IMR-32 cells; assay type: cell-based
T1 sequence (Q99705 whole entry): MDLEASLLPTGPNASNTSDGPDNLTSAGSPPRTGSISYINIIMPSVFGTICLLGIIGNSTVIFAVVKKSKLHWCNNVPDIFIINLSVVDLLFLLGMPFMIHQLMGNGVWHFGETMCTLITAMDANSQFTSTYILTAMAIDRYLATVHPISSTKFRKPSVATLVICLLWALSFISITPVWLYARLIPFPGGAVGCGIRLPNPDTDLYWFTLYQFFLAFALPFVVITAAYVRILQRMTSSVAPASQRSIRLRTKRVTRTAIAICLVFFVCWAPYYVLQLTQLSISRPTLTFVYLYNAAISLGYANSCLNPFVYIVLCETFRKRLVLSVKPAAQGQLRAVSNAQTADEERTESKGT

[5] = target: T1, Melanin-concentrating hormone receptor 1; experiment: Inhibition of melanin concentrating hormone receptor 1-mediated [Ca2+] release in human neuronal IMR-32 cells; assay type: functional, cell-based
Mus musculus [6] = experiment: Change in body weight of mice on day 14 following peroral administration at 30 mg/kg, twice a day; n = 12; body weight at day 0 = 45 g; assay type: functional; details: route oral; outline: as §1
Mus musculus [7] = experiment: Change in body weight of mice on day 14 following peroral administration at 10 mg/kg, twice a day; n = 12; body weight at day 0 = 44.7 g; assay type: functional; details: route oral; outline: as §1
[8] = Maximum concentration in brain of mice following peroral administration at 10 mg/kg; n=3; assay type: ADME, organism-based; set-up: dose 10 mg/kg, route oral; details: mouse, po
Outline: (§3)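 DIO mice given a single 10 mg/kg oral dose in 1% Tween-80 in water. Plasma and brain drug levels were measured over time. Cmax is the average of the three mice with the highest concentrations. AUC0-t was calculated by the linear trapezoidal rule, and the residual area (Ct/β) was added to give AUC0-∞. C12h is the brain level at 12 h postdose.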

[9] = Concentration in brain of mice,1 hour after administration of final dose at 10 mg/kg, twice a day; assay type: ADME, organism-based; set-up: dose 10 mg/kg; details: mouse, read-out: Cmax; outline: as §2
[10] = Concentration in brain of mice,1 hour after administration of final dose at 30 mg/kg, twice a day; assay type: ADME, organism-based; set-up: dose 30 mg/kg; details: mouse, read-out: Cmax; outline: as §2
[11] = Concentration in plasma of mice,1 hour after administration of final dose at 10 mg/kg, twice a day; assay type: ADME, organism-based; set-up: dose 10 mg/kg; details: mouse, read-out: Cmax; outline: as §2
[12] = Concentration in plasma of mice,1 hour after administration of final dose at 30 mg/kg, twice a day; assay type: ADME, organism-based; set-up: dose 30 mg/kg; details: mouse, read-out: Cmax; outline: as §2
[13] = Concentration in brain of mice,17 hours after administration of final dose at 10 mg/kg, twice a day; assay type: ADME, organism-based; set-up: dose 10 mg/kg; details: mouse, read-out: Cmax; outline: as §2
[14] = Concentration in plasma of mice,17 hours after administration of final dose at 10 mg/kg, twice a day; assay type: ADME, organism-based; set-up: dose 10 mg/kg; details: mouse, read-out: Cmax; outline: as §2
[15] = Concentration in plasma of mice,17 hours after administration of final dose at 30 mg/kg, twice a day; assay type: ADME, organism-based; set-up: dose 30 mg/kg; details: mouse, read-out: Cmax; outline: as §2
[16] = Maximum concentration in brain of mice at 12 hours following peroral administration at 10 mg/kg; n=3; assay type: ADME, organism-based; set-up: dose 10 mg/kg, route oral; details: mouse, po; outline: as §3
[17] = Area under concentration time curve in brain of mice following peroral administration at 10 mg/kg; n=3; assay type: ADME, organism-based; set-up: dose 10 mg/kg, route oral; details: mouse, in vivo, po; outline: as §3
[18] = Area under concentration time curve in plasma of mice following peroral administration at 10 mg/kg; n=3; assay type: ADME, organism-based; set-up: dose 10 mg/kg, route oral; details: mouse, in vivo, po; outline: as §3
[19] = Maximum concentration of the compound in brain of mice following peroral administration at 10 mg/kg; n=3; assay type: ADME, organism-based; set-up: dose 10 mg/kg, route oral; details: mouse, po; outline: as §3
[20] = Area under concentration time curve in brain of mice following peroral administration of 10 mg/kg of the compound; assay type: ADME, organism-based; set-up: dose 10 mg/kg, route oral; details: mouse, in vivo, po; outline: as §3
[21] = Area under concentration time curve in plasma of mice following peroral administration of 10 mg/kg of the compound; assay type: ADME, organism-based; set-up: dose 10 mg/kg, route oral; details: mouse, in vivo, po; outline: as §3
Mus musculus [22] = experiment: Body weight of mice on day 14 following peroral administration at 10 mg/kg, 4 times a day; n = 12; assay type: functional; details: route oral
Mus musculus [23] = experiment: Change in body weight of mice on day 14 following peroral administration at 10 mg/kg, 4 times a day; n = 12; body weight at day 0 = 43.2 g; assay type: functional; details: route oral

Structure (SMILES)	IC50 [4]	IC50 [5]	Cmax [8]	Cmax [16]	AUC [17]	AUC [18]	other results
O=C(Cc1ccc(OCc2ccccc2)cc1)Nc1ccc2cnn(CCN3CCCC3)c2c1	1.4 nM	11 nM	177 ng/g	29 ng/g	1.33 µg/h/g	2.12 µg/h/g	Body weight (Mus musculus [1]): 42.6 g; Body weight (Mus musculus [2]): 39.7 g; concentration at 17 h [3]: 5.35 ng/mL; Activity (Mus musculus [6]): -15.2%; Activity (Mus musculus [7]): -8.25%; concentration at 1 h [9]: 115 ng/mL; concentration at 1 h [10]: 233 ng/mL; concentration at 1 h [11]: 168 ng/mL; concentration at 1 h [12]: 824 ng/mL; concentration at 17 h [13]: 7.02 ng/mL; concentration at 17 h [14]: 0.39 ng/mL; concentration at 17 h [15]: 2.23 ng/mL
O=C(Cc1ccc(OCc2ccccc2)cc1)Nc1ccc2nn(CCN3CCCC3)cc2c1	1990 nM	> 10000 nM	–	–	–	–	–
O=C(Cc1ccc(OCc2ccccc2)cc1)Nc1ccc2cn(CCN3CCCC3)nc2c1	146 nM	874 nM	–	–	–	–	–
O=C(Cc1ccc(OCc2ccccc2)cc1)Nc1ccc2ncn(CCN3CCCC3)c2c1	161 nM	> 10000 nM	–	–	0.244 µg/h/g	0.937 µg/h/g	Cmax [19]: 54.4 ng/g
O=C(Cc1ccc(OCc2ccccc2)cc1)Nc1ccc2c(cnn2CCN2CCCC2)c1	558 nM	> 10000 nM	4260 ng/g	76 ng/g	10.4 µg/h/g	8.51 µg/h/g	–
O=C(Cc1ccc(OCc2ccccc2)cc1)Nc1ccc2ccn(CCN3CCCC3)c2c1	22 nM	1470 nM	–	–	–	–	AUC [20]: 0.348 µg/h/g; AUC [21]: 1.37 µg/h/mL
O=C(CNCc1ccc(Oc2ccccc2)cc1)Nc1ccc2ncn(CCN3CCCC3)c2c1	299 nM	1810 nM	–	–	–	–	AUC [20]: 0.674 µg/h/g; AUC [21]: 1.16 µg/h/mL
CCN[C@@H](C)Cc1cccc(C(F)(F)F)c1 [DEXFENFLURAMINE]	–	–	–	–	–	–	Body weight (Mus musculus [22]): 40.4 g; Activity (Mus musculus [23]): -10.1%
O=C(Cc1ccc(OCc2ccccc2)cc1)Nc1cccc2c1cnn2CCN1CCCC1	24.5 nM	71 nM	464 ng/g	8.11 ng/g	1.18 µg/h/g	0.611 µg/h/g	–
O=C(Cc1ccc(OCc2ccccc2)cc1)Nc1ccc2c(c1)ncn2CCN1CCCC1	772 nM	> 10000 nM	–	–	–	–	–
O=C(Cc1ccc(OCc2ccccc2)cc1)Nc1cccc2nn(CCN3CCCC3)cc12	41.4 nM	287 nM	214 ng/g	12.3 ng/g	0.214 µg/h/g	2.09 µg/h/g	–
